RGS4 inh: RGS4 inhibitors, primary screen, cell-based, HEK293 M3R inducible RGS4, calcium flux. Fluo-4 calcium flux; stronger effect = higher value; triggered by carbachol at its EC20. Regulator of G-protein signaling 4 (Homo sapiens), P49798. B-score at 10 µM. 310,000 compounds, 0.45% hits. AID 463165, 2010;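 active means B-score, a plate-corrected calcium signal, over three deviations above library mean, with baseline fluorescence within five deviations of library mean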;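 further: RGS4 expression induced by doxycycline in cells with stable M3 receptor; B-score is computed from the integrated fluorescence ratio over baseline after carbachol; higher B-score means a larger calcium signal and so more RGS4 inhibition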
Target sequence (P49798 whole entry, looked up): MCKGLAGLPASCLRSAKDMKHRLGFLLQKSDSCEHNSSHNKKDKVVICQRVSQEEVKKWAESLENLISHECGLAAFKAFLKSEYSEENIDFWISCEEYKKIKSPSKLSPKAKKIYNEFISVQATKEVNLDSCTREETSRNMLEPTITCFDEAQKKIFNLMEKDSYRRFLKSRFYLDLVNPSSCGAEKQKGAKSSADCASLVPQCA
MrgX1 PAM: positive allosteric modulators of MrgX1, primary screen, HEK293 cells, Fluo-4 calcium flux; Mas-related G-protein coupled receptor member X1 (Homo sapiens), Q96LB2; FDSS; stronger effect = higher value; B-score at 10 µM; 310,000 compounds, 0.63% hits; AID 588675, 2011;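 active means plate-corrected calcium response at least 3 library SD above typical, normal starting fluorescence, not activating the receptor alone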;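 further: compound read alongside a low EC10 to EC30 dose of BAM8-22 agonist; peak minus trough fluorescence over baseline measured at the second addition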
Target sequence (Q96LB2 whole entry, looked up): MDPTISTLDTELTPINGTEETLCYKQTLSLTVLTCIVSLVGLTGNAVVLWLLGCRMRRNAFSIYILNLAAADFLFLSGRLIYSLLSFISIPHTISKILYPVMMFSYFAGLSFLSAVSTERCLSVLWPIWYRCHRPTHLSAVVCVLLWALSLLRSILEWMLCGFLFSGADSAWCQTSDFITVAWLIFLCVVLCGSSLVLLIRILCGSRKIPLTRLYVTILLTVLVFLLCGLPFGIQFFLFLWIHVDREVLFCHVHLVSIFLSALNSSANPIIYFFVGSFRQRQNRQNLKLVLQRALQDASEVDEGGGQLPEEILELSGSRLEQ
MrgX1 ag: agonists of human MrgX1 receptor, primary screen, HEK293 cells, Fluo-4 calcium flux; 310,000 compounds, 0.44% hits; Mas-related G-protein coupled receptor member X1 (Homo sapiens), Q96LB2; B-score at 10 µM; AID 588627, 2011; Fluo-4 calcium fluorescence, agonist mode; stronger effect = higher value;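 active means calcium response B-score plate-corrected fluorescence ratio at least 3 library SD, with starting fluorescence B-score inside 5 SD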
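Assay system: MrgX1-expressing HEK293 cells / Amount: fifteen thousand cells per well / Doses: test compound in the initial addition of three / Timing: cells plated overnight, dye loaded 0.5 h 37 °C, 0.5 h room temperature / Technique: kinetic calcium dye fluorescence, Fluo-4 NW / Control set: positive and negative controls per plate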
MrgX1 antag: antagonists of human MrgX1 receptor, primary screen, HEK293 cells, Fluo-4 calcium flux | Mas-related G-protein coupled receptor member X1 (Homo sapiens), Q96LB2 | BAM8-22 antagonism; stronger effect = lower value | B-score at 10 µM | 310,000 compounds, 1.3% hits;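 active means calcium-response B-score plate-corrected more than 3 library SD below zero, starting fluorescence within 5 deviations, no agonist response on first addition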;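 further: peak minus trough fluorescence over baseline after final BAM8-22 challenge near maximal dose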
RGS4 act: RGS4 potentiators or activators, primary screen, cell-based, HEK293 M3R inducible RGS4, calcium flux; 310,000 compounds, 0.92% hits; B-score at 10 µM; carbachol calcium flux Fluo4; stronger effect = lower value;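 active means B-score of the integrated calcium signal more than 4 SD below the library mean, with starting fluorescence not abnormally high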;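 further: negative B-score means reduced calcium response which marks RGS4 activation or potentiation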
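Also added: carbachol at ECmax as muscarinic agonist stimulus; Assay system: HEK293 cells with stable M3R and inducible RGS4; Timing: overnight RGS4 induction, 30 min dye load 37 °C, 20 min compound RT; Measured by: Fluo4-AM (2 µM) calcium-flux fluorescence, kinetic read.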
MrgX1 ag confirm: MrgX1 receptor agonists, duplicate retest, confirmation, HEK293 cells, Fluo-4 calcium flux; shares compounds with MrgX1 ag; 600 compounds, 78% hits; Fluo-4 calcium fluorescence, FDSS; activation, % at 10 µM;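 active means calcium signal rise, corrected for plate position, at least 3 library SD high, with starting brightness within 5 such deviations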
MrgX1 PAM conf: MrgX1 positive allosteric modulators, duplicate retest, confirmation, HEK293 cells, Fluo-4 calcium flux. shares compounds with MrgX1 PAM. Fluo-4 calcium fluorescence, FDSS. activation (ratio percentage), % at 10 µM. 1,200 compounds, 13% hits. AID 602413, 2012;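 active means ratio at least 3 SD above the weak peptide control, stable starting fluorescence, no direct agonism earlier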;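 further: compound followed by low BAM8-22 agonist challenge near EC20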
MrgX1 ant reconf: MrgX1 receptor antagonists, duplicate retest, confirmation, HEK293 cells, Fluo-4 calcium flux. shares compounds with MrgX1 antag. remaining BAM8-22 calcium response % of control (stronger effect = lower value), % at 10 µM. 2,300 compounds, 19% hits. BAM8-22 calcium flux; stronger effect = lower value. AID 602420, 2012;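 active means remaining agonist calcium response no higher than 100% minus 3 SD of agonist-only control wells, with starting fluorescence near control levels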;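 further: agonist BAM8-22 given at a near maximal EC90 to ECmax level; peak minus minimum fluorescence divided by baseline after agonist addition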
HEK293 Ca flux: nonspecific calcium signal in parental HEK293, confirmation, counter-screen for MrgX1 antagonist project, parental HEK293 cells, Fluo-4 calcium flux; 4,000 compounds, 2% hits; fluorescence ratio F(max-min)/F0 at 10 µM; AID 624111, 2012; shares compounds with MrgX1 antag; Fluo-4 calcium fluorescence, FDSS;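 active means duplicate-averaged calcium fluorescence ratio at least three times the standard deviation of buffer wells, a nonspecific response in parental cells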
HEK293 Ca counter: calcium response in parental HEK293 cells, primary screen, counter-screen for MrgX1 allosteric activator project, cell-based, Fluo-4 calcium flux, duplicate; AID 624114, 2012; shares compounds with MrgX1 antag; 4,000 compounds, 0.4% hits; Fluo-4 fluorescence ratio; stronger effect = higher value; fluorescence ratio F(max-min)/F0 at 10 µM;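 active means calcium fluorescence ratio, averaged over duplicates, at least 3 SD of the buffer-well ratio, meaning a nonspecific response in receptor-free cells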;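 further: untransfected parental HEK293 lacking MrgX1 used as counterscreen for MrgX1 allosteric activators; fluorescence change taken during the second addition on a kinetic imager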
HEK293 Ca cntr2: calcium response in parental HEK293 cells, primary screen, counter-screen for MrgX1 agonist project, cell-based, Fluo-4 calcium flux, duplicate, agonist mode; shares compounds with MrgX1 antag; Fluo-4 calcium fluorescence (FDSS); stronger effect = higher value; fluorescence ratio F(max-min)/F0 at 10 µM; 4,000 compounds, 8.7% hits; AID 624115, 2012;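 active means calcium fluorescence ratio at least three times the spread of buffer wells, meaning a non-specific response in parental cells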
Starred values were filed as active, the others as inactive; i = inactive; / = no result given; ! = repeats disagree. Most compounds without a hit are left out; they make up all but 3.5% or so of the library.

SMILES	RGS4 inh	MrgX1 PAM	MrgX1 ag	MrgX1 antag	RGS4 act	MrgX1 PAM conf	HEK293 Ca flux	HEK293 Ca counter	HEK293 Ca cntr2	others
CC(N)C(=O)OC(C)(C)Cc1ccc(Cl)cc1 (stereo unspecified)	/	i	i	i	/	/	/	/	/
CCN1C[C@]2(COC)CC[C@H](O)[C@]34C1[C@](O)([C@@H](OC)[C@H]23)[C@@]1(O)C[C@H](OC)[C@H]2C[C@@H]4[C@@H]1[C@H]2OC	/	i	i	i	/	/	/	/	/
CCCCOc1nc2ccccc2c(=O)n1-c1ccccc1	i	9.2*	i	i	i	i	i	i	48*
CCCCCn1c(=O)c(C(=O)NCCc2ccccc2)c(O)c2ccccc21	i	7.6*	i	-8.2*	i	i	i	i	i	MrgX1 ant reconf=i
O=C(O)Cn1cc(/C=C2\C(=O)NC(=O)N(Cc3ccco3)C2=O)c2ccccc21	i	i	i	i	i	/	/	/	/
FC(F)(F)c1ccccc1CCN1CCNCC1	i	i	i	i	i	/	/	/	/
Cc1ncc(CNC(=O)N(CCCl)N=O)c(N)n1	/	i	i	i	/	/	/	/	/
CCOC(=O)C1=C(N)Oc2cc(C)oc(=O)c2C12C(=O)N1c3c(cccc32)C(C)=CC1(C)C (stereo unspecified)	i	9.2*	i	i	i	i	i	i	87*
C[CH2][Hg][S]c1ccccc1C(=O)O	/	6.5*	i	i	/	i	i	i	i
COc1ccc(CCNCc2c(OC)ccc3ccccc23)cc1	i	i	i	i	i	/	/	/	/
CCOc1cccc(N2C(=O)/C(=C/c3ccco3)C(=O)NC2=S)c1	i	i	i	i	i	/	/	/	/
COc1ccc(C(=O)c2nc3ccccc3n2C(C)C)cc1	i	6.5*	i	i	i	i	i	i	i
O=C(c1ccc(F)cc1)C(Cc1ccccc1)N1CCCCC1 (stereo unspecified)	i	i	i	i	i	/	/	/	/
CN(C)C1(CNC(=O)Nc2ccc(Cl)c(Cl)c2)CCCCC1	i	i	30*	i	i	/	i	i	i	MrgX1 ag confirm=i
COc1nc2ccccc2c(=O)n1-c1ccc(Cl)cc1	i	12*	i	i	i	i	i	i	i
COc1nc2ccccc2c(=O)n1-c1ccc(C)cc1	i	18*	i	i	i	i	i	i	i
C/C=C1/C[N+]2(C)CCC34C(=C(C=O)[C@H]1C[C@@H]32)Nc1ccccc14 (stereo partly specified)	/	i	i	i	/	/	/	/	/
O=C(CCCN1CCC2(CC1)C(=O)NCN2c1ccccc1)c1ccc(F)cc1	i	i	76*	i	i	/	i	i	99*	MrgX1 ag confirm=542%*
Cc1onc(-c2c(Cl)cccc2Cl)c1C(=O)Nc1ccc2c(C(F)(F)F)cc(=O)oc2c1	i	i	i	i	i	/	/	/	/
CCS(=O)(=O)NCc1nnc2n1-c1ccc(Br)cc1C(c1ccccc1Cl)=NC2	i	i	i	i	i	/	/	/	/
Cc1ccc(-n2c(C)nc3ccccc3c2=O)cc1C	i	7.7*	i	i	i	13%*	i	i	i
Nc1ccc(CCN2CCN(c3cccc(C(F)(F)F)c3)CC2)cc1	i	i	i	i	i	/	/	/	/
Cc1cc(C)n(-c2ccc(NN=C(C#N)C#N)cc2)n1	i	i	88*	i	i	/	i	i	56*	MrgX1 ag confirm=215%*
COc1ccc(-n2c(-c3ccc(C)cc3)nc3ccccc3c2=O)cc1	i	i	i	i	i	/	/	/	/
C#CCOC(=O)C1=CCCN(C)C1	/	i	90*	i	/	/	i	i	54*	MrgX1 ag confirm=281%*
SMILES	RGS4 inh	MrgX1 PAM	MrgX1 ag	MrgX1 antag	RGS4 act	MrgX1 PAM conf	HEK293 Ca flux	HEK293 Ca counter	HEK293 Ca cntr2	others
CN1C(C(=O)N2CCC3(CC2)OCCO3)=CC(c2ccc(F)cc2)=NS1(=O)=O	i	i	i	i	i	/	/	/	/
CC1(C)CN=C(NCc2ccccc2)S1	i	6.4*	i	i	i	i	i	i	i
CCc1ccccc1NC(=O)CNC1CCCCC1	i	i	i	i	i	/	/	/	/
CC(=O)OCC[N+](C)(C)C	i	i	134*	i	-7.5*!	/	i	i	108*	MrgX1 ag confirm=558%*
O=C1CC(c2cccnc2)=NN1c1ccc(Cl)cc1Cl	i	i	i	i	i	/	/	/	/
CCC(C)N1C(=O)NC(=O)C2(Cc3c(ccc4ccccc34)N(C)C2)C1=O (stereo unspecified)	i	i	34*	i	i	/	i	i	i	MrgX1 ag confirm=i
O=C(CN1CCCCC1)c1ccc(F)cc1	i	i	i	i	i	/	/	/	/
CCN1C(=O)CC(c2cccnc2)=Nc2ccccc21	i	6.4*	i	i	i	i	i	i	i
c1ccc([C@@H]2CO2)cc1	i	i	i	i	i	/	/	/	/
O=C(COc1ccc(Cl)cc1)N(c1ccccc1Cl)C1CN2CCC1CC2 (stereo unspecified)	i	i	i	i	i	/	/	/	/

Source: PubChem
